Results from article PMC11734723 (Science Advances, 2025).

Experiments:
[1] = tested on: TRPC4^−/− and TRPC(1–7)^−/− BMSMCs; assay: Osteoclastogenesis from TRPC4−/− and TRPC; format: cell-based, mouse
Method in brief: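 Myeloid cells from bone marrow and spleen of TRPC4−/− and TRPC(1–7)−/− mice were cultured in αMEM, 10% FBS and mCSF (50 ng/ml). RANKL (1 or 100 ng/ml) was added at 24 h, and TNFα (2 ng/ml) and test compound (100 nM) 2–3 days later as indicated. Cultures ran 14–21 days with feeding every 3–5 days before TRAP, Ca²⁺ and pit read-outs.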

mouse TRPC4β = molecular target: T1, mouse TRPC4β (Mus musculus, UniProt Q9QUQ5); assay: Whole-cell patch clamp of Englerin A-induced TRPC4 currents in HEK293 cells; format: cell-based; conditions: for decrease of EA-induced TRPC4 current 45 s after the peak: EA 30 nM
T1 sequence (Q9QUQ5 1-890 isoform Q9QUQ5-2): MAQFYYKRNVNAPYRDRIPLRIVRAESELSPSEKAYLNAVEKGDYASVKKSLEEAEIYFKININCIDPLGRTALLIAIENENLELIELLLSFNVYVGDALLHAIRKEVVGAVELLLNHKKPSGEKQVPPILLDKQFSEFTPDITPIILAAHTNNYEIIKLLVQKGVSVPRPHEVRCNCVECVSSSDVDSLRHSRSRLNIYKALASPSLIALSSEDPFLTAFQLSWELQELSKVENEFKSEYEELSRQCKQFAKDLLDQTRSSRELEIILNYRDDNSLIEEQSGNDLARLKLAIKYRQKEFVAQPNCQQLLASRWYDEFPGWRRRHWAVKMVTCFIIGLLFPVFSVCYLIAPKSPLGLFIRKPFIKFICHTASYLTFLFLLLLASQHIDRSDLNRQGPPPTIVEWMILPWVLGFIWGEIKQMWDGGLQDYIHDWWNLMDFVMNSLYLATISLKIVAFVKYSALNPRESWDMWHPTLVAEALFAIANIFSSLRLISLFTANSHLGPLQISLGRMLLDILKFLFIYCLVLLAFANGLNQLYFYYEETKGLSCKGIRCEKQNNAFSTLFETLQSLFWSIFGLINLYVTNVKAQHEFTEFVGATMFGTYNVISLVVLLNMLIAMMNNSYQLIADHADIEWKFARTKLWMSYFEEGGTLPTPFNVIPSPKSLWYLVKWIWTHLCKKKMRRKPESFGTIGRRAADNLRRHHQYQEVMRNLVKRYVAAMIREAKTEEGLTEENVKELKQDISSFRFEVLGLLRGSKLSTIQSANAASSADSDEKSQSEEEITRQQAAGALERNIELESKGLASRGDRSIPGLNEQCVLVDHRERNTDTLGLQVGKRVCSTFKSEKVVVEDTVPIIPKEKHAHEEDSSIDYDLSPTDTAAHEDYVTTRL
Method in brief: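 Whole-cell recordings were made from HEK293 cells transiently expressing mouse TRPC4β, using ramps from −100 to +100 mV (200 ms, every 5 s; holding 0 mV). Pipette: CsCl with BAPTA (free Ca²⁺ 400 nM), pH 7.2; bath pH 7.4. After ~30 s in nominally Ca²⁺-free bath, Englerin A (30 nM) was applied. About 10 s after peak, Englerin A plus test compound (10, 30, 100 or 1000 nM) was perfused for ~90–100 s. Currents were read at ±100 mV.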

STIM1/Orai1 = STIM1/Orai1 (Homo sapiens, UniProt Q13586); assay: Store-operated Ca2+ entry; format: cell-based; conditions: Tg 2 μM, 1 mM Ca2+, ELP-004 0 to 1 mM
STIM1/Orai1, sequence (Q13586 23-685, species assumed): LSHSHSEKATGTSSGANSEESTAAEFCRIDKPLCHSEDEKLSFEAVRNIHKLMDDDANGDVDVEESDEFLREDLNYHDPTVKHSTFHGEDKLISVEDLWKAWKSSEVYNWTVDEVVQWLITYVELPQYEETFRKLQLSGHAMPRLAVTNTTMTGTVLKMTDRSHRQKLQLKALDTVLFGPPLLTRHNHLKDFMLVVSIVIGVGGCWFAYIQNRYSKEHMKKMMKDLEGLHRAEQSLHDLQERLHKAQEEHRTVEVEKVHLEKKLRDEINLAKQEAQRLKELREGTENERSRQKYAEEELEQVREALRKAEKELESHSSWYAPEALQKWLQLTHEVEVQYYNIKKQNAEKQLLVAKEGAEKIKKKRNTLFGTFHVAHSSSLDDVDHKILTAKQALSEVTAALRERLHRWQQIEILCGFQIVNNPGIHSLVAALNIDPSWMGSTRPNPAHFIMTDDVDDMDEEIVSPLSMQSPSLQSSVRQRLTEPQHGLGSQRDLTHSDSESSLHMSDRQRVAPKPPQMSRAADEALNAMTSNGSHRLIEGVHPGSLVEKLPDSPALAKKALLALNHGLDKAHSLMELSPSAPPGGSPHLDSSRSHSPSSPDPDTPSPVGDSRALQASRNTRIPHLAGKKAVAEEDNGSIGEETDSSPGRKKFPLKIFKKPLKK
Method in brief: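 STIM1–YFP was electroporated into HEK293 cells, which were selected with puromycin (5 µg/ml) and cloned for highest YFP. Orai1–CFP was then added, followed by G418 selection and cloning for highest YFP/CFP and screening for SOCE. Fura2-loaded cells (2 µM, 30 min, RT) were held 10 min in Ca²⁺-free pH 7.2 buffer with thapsigargin (2 µM) and test compound. After baseline, 1 mM Ca²⁺ was added; the read-out was the 340/380 ratio.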

Human PBMCs = assay: TRAP staining, multinucleation and cell size of human PBMC-derived osteoclasts; format: cell-based; conditions: ELP-004 100 nM; for effect on multinucleation: 14 days
Method in brief: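 Human PBMCs were grown with human mCSF (50 ng/ml) plus RANKL (100 ng/ml), or RANKL (1 ng/ml) with TNFα (2 ng/ml), ±test compound (100 nM), for 14 days. Cells were fixed with 2% PFA (30 min, RT) and stained for TRAP with ELF-97 (200 µM) in acetate/nitrite/tartrate buffer (15 min, RT). After permeabilisation, nuclei were counterstained with 7-AAD. Confocal images were scored for TRAP intensity, TRAP-positive cells and nuclei per cell.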

murine BMSMCs = assay: Basal intracellular Ca2+ during osteoclastogenesis of murine BMSMCs; format: cell-based, mouse; conditions: ELP-004 100 nM
Method in brief: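 C57Bl/6 bone marrow/spleen myeloid cells were grown in αMEM, 10% FBS, and mCSF (50 ng/ml). RANKL (1 or 100 ng/ml) was added at 24 h. After 2–3 days, TNFα (2 ng/ml), LTB4 (50 nM) and test compound (100 nM) were added as indicated, with media refreshed every 3–5 days. On days 1, 7, 14 and 21, cells were Fura2-loaded (2 µM, 30 min, RT; 30 min de-esterification) in pH 7.2 buffer. Basal Ca²⁺ was read as the 340/380 ratio.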

## CCC(=O)N(C)c1ccc(Cl)c(Cl)c1 [ELP-004]
[1]; RANKL or RANKL/TNFα osteoclasts from knockout BMSMCs
  effect on intracellular Ca2+: no effect
[1]; knockout BMSMCs
  effect on TRAP expression: no effect
  effect on cell size: no effect
  effect on multinucleation: no effect
  effect on pit formation: no effect
Mouse TRPC4β; 10 nM ELP-004, +100 mV
  decrease of EA-induced TRPC4 current 45 s after the peak: 37%
Mouse TRPC4β; 10 nM ELP-004, −100 mV
  decrease of EA-induced TRPC4 current 45 s after the peak: 58%
Mouse TRPC4β; 1 μM ELP-004
  inhibition of EA-induced TRPC4 currents: lost its inhibitory action
Mouse TRPC4β; 30 and 100 nM ELP-004 versus 10 nM
  inhibition of EA-induced TRPC4 currents at higher concentrations: did not show stronger inhibitory effects
STIM1/Orai1
  effect on STIM1/Orai1-mediated Ca2+ entry: largely unaffected
Human PBMCs; RANKL
  effect on multinucleation: significantly inhibited
  effect on intensity of TRAP+ cells: not intensity
  effect on number of TRAP+ cells: inhibited the number
Human PBMCs; TNFα-induced osteoclasts
  effect on cell size: significantly reduced
Human PBMCs; TNFα/RANKL
  effect on multinucleation: significantly inhibited
  effect on intensity of TRAP+ cells: inhibited
  effect on number of TRAP+ cells: inhibited
Murine BMSMCs; LTB4 (50 nM)/RANKL (1 ng/ml)
  effect on Ca2+ elevation: significantly attenuated
Murine BMSMCs; RANKL-induced (100 ng/ml), days 1-21
  effect on basal Ca2+ levels: no significant effect
Murine BMSMCs; TNFα (2 ng/ml)/RANKL (1 ng/ml)
  effect on Ca2+ elevation: significantly attenuated
